# This is a sample that favours compounds with a hit; in the whole collection about 4.5% have one here.
# CHOP UPR activ: activators of apoptotic CHOP UPR arm, primary screen, cell-based, CHO-CHOP luciferase reporter, luminescence, uHTS | UPR activation; percent of tunicamycin response over DMSO baseline | activation, % at 10 µM | 0.34% of 330,000 active | AID 449763, 2010;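 active = at 10 µM dose, activation of 40% or more, normalized to positive control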;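 note: 100% = tunicamycin at 10 µg/mL and 0% = DMSO alone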
#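 assay system = CHO CHOP reporter cells | amount = 500 CHO-CHOP cells per well | buffer or medium = F12 with 10% FBS | incubation = 16-18 h cell attachment, then 6 h compound exposure, 37 °C | detection = luminescence read with Steady-Glo | read-out = percent activation relative to tunicamycin control | controls = tunicamycin high control, DMSO low control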
# HCV NS3 hel inh: inhibitors of HCV NS3 helicase, primary screen, biochemical, Cy5 molecular beacon fluorescence | Hepatitis C virus NS3 helicase | NS3 helicase DNA unwinding | inhibition, % at 10.9 µM | 0.56% of 290,000 active;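 active = inhibition above the mean of all tested compounds plus 3 SD, set per campaign, cut at about 35% in these data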;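 note: 0% = DMSO wells and 100% = thioflavine S control wells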
#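 assay system = NS3 helicase fragment of HCV | buffer or medium = MOPS pH 6.5, MgCl2, DTT, Tween20, BSA | timing = 60 min unwinding reaction at 25 °C after ATP addition | signal = Cy5 beacon fluorescence read at start and 1 h | read-out basis = % inhibition of unwinding | control set = low DMSO, high thioflavine S at 110 µM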
# CHOP inhibitor: inhibitors of CHOP promoter induction, primary screen, cell-based, unfolded protein response, luciferase reporter. inhibition, % at 10 µM. CHO-K1 CHOP-promoter luciferase, tunicamycin-induced, 15-18 h. 3.8% of 220,000 active;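 active = compounds that reduced the stress-induced luciferase reporter signal by more than about 70% of percent inhibition, limit read from the data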;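 note: 0% = tunicamycin plus vehicle and 100% = wells without tunicamycin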
# M18AAP inhibitor: PfM18AAP inhibitors, malaria aminopeptidase, primary screen, biochemical, QFRET, recombinant enzyme | M18 aspartyl aminopeptidase (Plasmodium falciparum 3D7) | H-Glu-NHMec fluorogenic cleavage | inhibition, % at 7.35 µM | 1.2% of 290,000 active | AID 1822, 2009;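 active = inhibition above the campaign mean inhibition over all tested compounds plus 3 SD, cut at about 28% in these data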;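 note: 0% = plate median of test compound wells and 100% = 2 mM ZnCl2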
# XBP1 UPR activ: activators of adaptive XBP1 UPR arm, primary screen, cell-based, CHO-XBP1 luciferase reporter, luminescence, uHTS; IRE1-XBP1 UPR activation; percent of tunicamycin response, DMSO as zero; activation, % at 20 µM; 0.33% of 330,000 active;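 active = versus positive control, 20 µM dose yields 30% or more activation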;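 note: 100% = tunicamycin at 10 µg/mL and 0% = DMSO only wells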
#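 Signal: luciferase luminescence; Assay system: CHO-XBP1 luciferase reporter cells; Amount: one thousand reporter cells per well; Dosing: 20 µM single concentration, DMSO 1%; Benchmarks: high control tunicamycin 10 µg/mL final, low control DMSO vehicle only; Schedule: 6 h compound exposure at 37 °C, 5% CO2; Evaluation: percent activation relative to tunicamycin reference.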
# p97 ATPase inh: inhibitors of human p97 ATPase, primary screen, biochemical; Transitional endoplasmic reticulum ATPase (Homo sapiens), P55072; inhibition, % at 8 µM; 0.42% of 220,000 active; recombinant p97 ATPase, Kinase-Glo ATP luminescence, 3 h; AID 1481, 2009; in the data active = inhibition above about 15%;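 note: 0% = DMSO vehicle and 100% = wells lacking enzyme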
# NS3 helicase cf: HCV NS3 helicase inhibitors, retest, confirmation, biochemical, Cy5 molecular beacon fluorescence, triplicate | inhibition, % at 10.9 µM | shares compounds with HCV NS3 hel inh | 31% of 1,600 active | NS3 helicase DNA unwinding;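 active = inhibition above the mean of all tested compounds plus 3 SD, cutoff set per campaign, cut at about 36% in these data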
# FID counter trip: compounds displacing fluorescent DNA intercalator, artefact control for HCV NS3 helicase inhibitor project, biochemical, FID fluorescence, triplicate | shares compounds with HCV NS3 hel inh | DNA fluorescent intercalator displacement | inhibition, % at 7.9 µM | 4% of 1,600 active; in the data active = inhibition above about 37%;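 note: 0% = vehicle and 100% = reference compound; higher means more displacement of ethidium bromide from the DNA hairpin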
# * = called active by the depositor; . = no result shown.
SMILES,CHOP UPR activ,HCV NS3 hel inh,CHOP inhibitor,M18AAP inhibitor,XBP1 UPR activ,p97 ATPase inh,NS3 helicase cf,FID counter trip
O=C1NN(c2ccccc2)C(=O)/C1=C\c1ccccc1OCC(=O)N1CCOCC1,-1,49*,-10,-10,0,1,-16,0
COc1ccc(OC)c(NC(=O)C(=O)NNC(=O)C23CC4CC(CC(C4)C2)C3)c1,-1,-3,-27,7,-4,4,.,.
Cc1nc2c(C(=O)NCc3ccccc3Cl)c[nH]n2c(=O)c1Cl,0,56*,24,0,0,15*,46*,6
Cc1ccc(C)c(S(=O)(=O)N2CCCC2CNC(=O)C(=O)NCc2ccccn2)c1 (configuration not stated),1,.,.,.,0,.,.,.
COC(c1ccc(Cl)cc1)(c1ccc(Cl)cc1)C(Oc1nc(C)cc(C)n1)C(=O)O (configuration not stated),1,37*,.,1,-1,.,36*,-4
COc1ccc(C)cc1NC(=O)Nc1ccc(C(=O)N2CCCC2)cc1,1,-4,.,-4,-2,.,.,.
CCc1ccc(/C=C/C(=O)C2C(=O)c3ccccc3C2=O)cc1,-2,38*,90*,-1,-2,3,5,5
COc1ccc(C(=O)NNC(=O)c2ccc3ccccc3c2O)cc1,0,2,.,18,-4,.,.,.
Cc1ccc(C2=NN(CCC(=O)NC3CCCC3)C(=O)CC2)cc1,0,12,.,-1,-5,.,.,.
COC(c1ccc(Cl)cc1)(c1ccc(Cl)cc1)C(Oc1nccc(C)n1)C(=O)O (configuration not stated),-1,30,.,-8,-6,.,.,.
CC[C@@H](C)[C@H](NC(=O)Cc1c(C)c2c(cc(C)c3c(C)c(C)oc32)oc1=O)C(=O)O,0,37*,.,14,0,.,10,-24
O=C(C1=C(O)C(=O)N(Cc2ccco2)C1c1cccc(Cl)c1)c1ccco1 (configuration not stated),-1,48*,.,12,1,.,16,1
O=c1c(Cl)c(NCc2ccccc2Cl)cnn1C12CC3CC(CC(C3)C1)C2,3,-3,63,2,0,4,.,.
Cc1ccc(-c2csc(NC(=O)c3ccc(Br)cc3)c2C(=O)O)cc1,4,42*,.,1,3,.,69*,-1
COc1ccc(/C=N/N2CCN(c3ccccc3OC)CC2)cc1OC,0,4,-4,0,2,-8,.,.
O=C(O)CCCN1C(=O)/C(=C\c2ccco2)SC1=S,.,39*,60,18,.,6,29,5
COc1ccccc1/C=C1\SC(=S)N(NS(=O)(=O)c2ccc(C)cc2)C1=O,-1,41*,.,2,-3,.,71*,-12
FC(F)(F)c1ccc(CSc2nccn2-c2ccccc2)cc1,3,-6,-2,-5,0,0,.,.
CCOc1ccc(S(=O)(=O)Nc2cc(SCC(=O)O)c(O)c3ccccc23)cc1,.,17,.,18,.,.,.,.
O=C(O)CN1C(=O)/C(=C\C(Br)=C\c2ccccc2)SC1=S,2,38*,.,11,0,.,72*,22
S=c1nc[nH]c2c1cnn2Cc1ccccc1,-1,41*,.,4,-5,.,2,-4
